# The source made the active and inactive calls. The rule behind the calls is not given here.
# Tests used:
# LNCaP [1] = assay: Cytotoxicity against human LNCAP cells assessed as growth inhibition at 2 to 20 uM after 144 hrs by SRB assay; assay type: functional, cell-based
# How it was run: (§1)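 LNCaP and AR-overexpressing LNCaP-AR (3–5-fold higher AR) prostate cancer cells were incubated 144 h with scalar concentrations from 0.02 to 20 μM. Sulforhodamine B read-out was used for growth inhibition (IG50) and cytocidal (LC50) values. Results are the average of three independent experiments.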
# LNCaP-AR = assay: Cytotoxicity against human LNCaP-AR cells assessed as growth inhibition at 2 to 20 uM after 144 hrs by SRB assay relative to control; assay type: functional, cell-based; how it was run: as §1
# LNCaP [2] = assay: Cytocidal activity in against human LNCAP cells after 144 hrs by SRB assay; assay type: functional; conditions: read-out: LC50 (the source's name); how it was run: as §1
# [3] = Growth inhibition in human LNCaP-AR cells after 144 hrs by SRB assay; assay type: functional; how it was run: as §1
# LNCaP [4] = assay: Induction of apoptosis in human LNCAP cells at 20 uM after 144 hrs by […]; assay type: functional
# [5] = Induction of apoptosis in human LNCaP-AR cells at 20 uM after 144 hrs by propidium iodide staining based flow cytometry analysis; assay type: functional
# [6] = target: T1, Androgen receptor (Homo sapiens) (UniProt P10275); assay: Antagonist activity at human AR expressed in COS7 cells receptor assessed as inhibition of androgen-induced transcriptional activation at 10 nM to 10 uM by ARE-luciferase reporter gene assay; assay type: functional, cell-based; conditions: COS-7
# T1 sequence (whole entry): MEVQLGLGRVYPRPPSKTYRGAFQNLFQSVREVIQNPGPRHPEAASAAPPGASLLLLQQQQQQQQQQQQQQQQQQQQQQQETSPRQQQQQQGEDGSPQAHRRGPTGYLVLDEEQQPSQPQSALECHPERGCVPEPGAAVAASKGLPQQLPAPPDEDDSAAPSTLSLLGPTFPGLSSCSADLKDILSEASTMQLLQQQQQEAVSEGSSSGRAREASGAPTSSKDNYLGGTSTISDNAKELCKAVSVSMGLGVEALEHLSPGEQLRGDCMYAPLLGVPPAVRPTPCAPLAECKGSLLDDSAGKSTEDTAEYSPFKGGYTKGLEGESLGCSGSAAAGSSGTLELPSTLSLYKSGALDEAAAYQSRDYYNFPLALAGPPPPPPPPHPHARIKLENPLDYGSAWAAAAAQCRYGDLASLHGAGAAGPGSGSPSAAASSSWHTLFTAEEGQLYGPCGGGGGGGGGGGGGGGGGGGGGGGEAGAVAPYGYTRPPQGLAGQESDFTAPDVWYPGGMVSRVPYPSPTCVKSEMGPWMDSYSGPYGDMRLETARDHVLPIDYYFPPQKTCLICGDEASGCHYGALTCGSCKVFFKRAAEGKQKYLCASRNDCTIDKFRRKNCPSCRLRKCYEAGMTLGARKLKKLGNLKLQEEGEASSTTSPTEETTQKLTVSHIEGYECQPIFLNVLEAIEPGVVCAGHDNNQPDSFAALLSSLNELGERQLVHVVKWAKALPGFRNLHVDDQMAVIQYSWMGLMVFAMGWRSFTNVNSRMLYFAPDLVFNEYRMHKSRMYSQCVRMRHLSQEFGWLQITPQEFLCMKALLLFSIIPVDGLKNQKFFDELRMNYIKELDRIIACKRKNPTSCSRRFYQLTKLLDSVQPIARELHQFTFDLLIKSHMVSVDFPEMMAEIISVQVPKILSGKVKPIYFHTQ
# How it was run: (§2)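 AR-negative Cos-7 cells plated subconfluent (60–70%) in phenol red-free DMEM with 5% charcoal-stripped serum for 48 h, then cotransfected with 0.3 μg 3416-pTK-TATA-Luc and 1.5 μg pSG5-hAR or empty pSG5. After 24 h, stimulated 24 h with 10 nM R1881 plus compounds. Lysate luciferase as fold induction; hAR checked by Western blot; three experiments.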
# [7] = target: T1, Androgen receptor (Homo sapiens); assay: Antagonist activity at human AR expressed in COS7 cells receptor assessed as inhibition of R1881-induced transcriptional activation at 10 uM by ARE-luciferase reporter gene assay; assay type: functional, cell-based; conditions: COS-7; how it was run: as §2
# [8] = target: T1, Androgen receptor (Homo sapiens); assay: Agonist activity at AR receptor in human LNCAP cells at 10 nM to 10 uM by ARE-luciferase reporter gene assay; assay type: functional, cell-based
# How it was run: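 Androgen-responsive LNCaP cells plated subconfluent (60–70%) in phenol red-free DMEM with 5% charcoal-stripped serum for 48 h, then transfected with 0.3 μg 3416-pTK-TATA-Luc ARE reporter. After 24 h, cells were exposed for 24 h to compounds (10 nM to 10 μM) without or with 10 nM R1881. Lysate luciferase expressed as fold induction; three independent experiments.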
# [9] = Cytocidal activity in human LNCaP-AR cells after 144 hrs by SRB assay; assay type: functional; conditions: read-out: LC50 (the source's name); how it was run: as §1
# [10] = target: T1, Androgen receptor (Homo sapiens); assay: Antagonist activity at AR receptor in human LNCAP cells assessed as inhibition of R1881-induced transcriptional activation at 10 nM to 10 uM by ARE-uciferase reporter gene assay; assay type: functional, cell-based
# How it was run: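 LNCaP cells at 60–70% confluence, plated in phenol red-free DMEM with 5% charcoal-stripped serum, then transfected after 48 h with 0.3 μg 3416-pTK-TATA-Luc reporter. 24 h later, stimulated for 24 h with 10 nM R1881 with or without test compound (10 nM–10 μM). Luciferase activity in lysates was expressed as fold induction. Three independent experiments were averaged.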
compound,measurement,setting,value
C[C@@](N)(CS(=O)(=O)c1ccc(F)cc1)C(=O)Nc1ccc(C#N)c(C(F)(F)F)c1,growth inhibition (GI),LNCaP [1],Active
C[C@@]1(CS(=O)(=O)c2ccc(F)cc2)NC(=O)N(c2ccc(C#N)c(C(F)(F)F)c2)C1=O,growth inhibition (GI),LNCaP [1],Active
C[C@]1(CS(=O)(=O)c2ccc(F)cc2)NC(=O)N(c2ccc(C#N)c(C(F)(F)F)c2)C1=O,growth inhibition (GI),LNCaP [1],Active
CC(C)(C)S(=O)(=O)N[C@@](C)(CS(=O)(=O)c1ccc(F)cc1)C(=O)Nc1ccc(C#N)c(C(F)(F)F)c1,growth inhibition (GI),LNCaP [1],Active
C[C@](O)(CS(=O)(=O)c1ccc(F)cc1)C(=O)Nc1ccc(C#N)c(C(F)(F)F)c1 [(R)-BICALUTAMIDE],growth inhibition (GI),LNCaP [1],Active
same,growth inhibition (GI),LNCaP-AR,inactive
same,CC50,LNCaP [2],< 1.8 µM
same,IG50,[3],<1.8 µM
same,Activity,LNCaP [4],2.1%
same,Activity,[5],2.1%
C[C@]1(CS(=O)(=O)c2ccc(F)cc2)NC(=S)N(c2ccc(C#N)c(C(F)(F)F)c2)C1=O,growth inhibition (GI),LNCaP [1],Active
C[C@](N)(COc1ccc(C#N)cc1)C(=O)Nc1ccc(C#N)c(C(F)(F)F)c1,Activity,[6],Active
same,inhibition,[7],inactive
Cc1ccc(S(=O)(=O)N[C@@](C)(CS(=O)(=O)c2ccc(F)cc2)C(=O)Nc2ccc(C#N)c(C(F)(F)F)c2)cc1,growth inhibition (GI),LNCaP [1],Active
C[C@@]1(CS(=O)(=O)c2ccc(F)cc2)NC(=S)N(c2ccc(C#N)c(C(F)(F)F)c2)C1=O,growth inhibition (GI),LNCaP [1],Active
CC(C)(C)S(=O)(=O)N[C@](C)(CS(=O)(=O)c1ccc(F)cc1)C(=O)Nc1ccc(C#N)c(C(F)(F)F)c1,growth inhibition (GI),LNCaP [1],Active
same,growth inhibition (GI),LNCaP-AR,Active
C[C@@]1(COc2ccc(C#N)cc2)NC(=O)N(c2ccc(C#N)c(C(F)(F)F)c2)C1=O,Activity,[6],inactive
same,Activity,[8],inactive
Cc1ccc(S(=O)(=O)N[C@](C)(CS(=O)(=O)c2ccc(F)cc2)C(=O)Nc2ccc(C#N)c(C(F)(F)F)c2)cc1,growth inhibition (GI),LNCaP [1],Active
same,growth inhibition (GI),LNCaP-AR,Active
same,CC50,LNCaP [2],18.3 µM
same,CC50,[9],18.3 µM
same,Activity,LNCaP [4],80.5%
same,Activity,[5],91.6%
same,Activity,[8],inactive
same,inhibition,[7],Active
same,inhibition,[10],Active
C[C@](N)(CS(=O)(=O)c1ccc(F)cc1)C(=O)Nc1ccc(C#N)c(C(F)(F)F)c1,growth inhibition (GI),LNCaP [1],Active

# — ChEMBL document CHEMBL2202970, “Nonsteroidal androgen receptor ligands: versatile syntheses and biological data” (2012)
